Series [1] concerns Murine hepatitis virus. The series is described as follows: Antiviral activity against murine hepatitis virus-A59 infected in BALB/c mouse assessed as alleviation of interstitial pneumonia in lungs at 200 mg/kg, po administered once daily one hour post infection and measured after 3 days by H&E staining based analysis. It counts as functional, organism-based. Particulars: time 3.0 day. In short, it runs like this:
(§1)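 In male BALB/c mice (3–4 weeks), MHV-A59 was given intranasally (30 μL, TCID50 = 10−7.125/100 μL). Oral dosing once daily in a Cremophor EL/PBS/DMSO vehicle began at 1 hpi and lasted four days. At 3 dpi, lungs and livers from 4 mice per group were fixed in zinc formalin and paraffin-embedded. Sections of about 4 μm were stained with H&E and examined at 200× and 400×.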

Series [2] in a line: Toxicity in BALB/c mouse infected with murine hepatitis virus-A59 assessed as effect on survival at 50 to 200 mg/kg, po administered once daily one hour post infection and measured after 23 days. To be noted: in vivo, 552 h.
Series [3] is described as follows: Drug metabolism in Sprague-Dawley rat assessed as hydrolysis-mediated GS-441524 metabolite formation at 25 mg/kg, po administered as single dose and measured after 24 hrs by LC-MS/MS analysis. To be noted: in vivo. It counts as ADME, organism-based. In short, it runs like this:
(§2)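 Male SD rats (n = 3), fasted 12 h, dosed intragastrically; jugular vein blood into EDTA-K2 tubes at 0.25, 0.5, 1, 2, 3, 4, 6, 8 and 24 h; plasma protein-precipitated with acetonitrile, filtered, analytes measured by LC/MS/MS; noncompartmental PK analysis; mean ± SD.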

Series [4] relates to Murine hepatitis virus. The series is described as follows: Antiviral activity against murine hepatitis virus-A59 infected in BALB/c mouse model of acute liver injury assessed as reduction in plasma ALT level at 10 to 200 mg/kg, po administered once daily one hour post infection and measured after 3 days. It counts as functional, organism-based. Particulars: dose 10-200 mg/kg, time 3.0 day. The essentials: (§3)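 Male BALB/c mice were infected intranasally with MHV-A59 (30 μL, TCID50 = 10−7.125/100 μL) and dosed orally once daily from 1 hpi for four days in 15% Cremophor EL/82.5% PBS/2.5% DMSO. At 3 dpi, blood from 4 euthanized mice per group was left to clot at room temperature and centrifuged. Serum ALT and AST were measured on a clinical chemistry analyzer.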

For series [5], the system named is Murine hepatitis virus. Put plainly: Antiviral activity against murine hepatitis virus-A59 infected in po dosed BALB/c mouse assessed as inhibition of viral replication in lungs administered once daily one hour post infection and measured after 3 days by qRT-PCR analysis. It counts as functional, organism-based. To be noted: dose 10-200 mg/kg, time 3.0 day. The essentials: (§4)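 SPF male BALB/c mice aged 3–4 weeks were put under isoflurane and inoculated intranasally with 30 μL MHV-A59 (TCID50 = 10−7.125/100 μL) in PBS. Oral dosing once daily in 15% Cremophor EL/82.5% PBS/2.5% DMSO started at 1 hpi and ran for four days; groups had 12 mice. At 3 dpi, 4 mice per group were killed and lung and liver M-gene copies measured by qRT-PCR.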

The subject of series [6] is Murine hepatitis virus. The series is described as follows: Antiviral activity against murine hepatitis virus-A59 infected in BALB/c mouse assessed as remission of fulminant hepatitis in liver at 200 mg/kg, po administered once daily one hour post infection and measured after 3 days by H&E staining based analysis. It counts as functional, organism-based. Particulars: time 3.0 day. The essentials:
as §1

Series [7] deals with Murine hepatitis virus. Put plainly: Antiviral activity against murine hepatitis virus-A59 infected in BALB/c mouse assessed as alleviation of thickened alveolar septa in lungs at 200 mg/kg, po administered once daily one hour post infection and measured after 3 days by H&E staining based analysis. It counts as functional, organism-based. Particulars: time 3.0 day. In short, it runs like this: as §1

Series [8] has as its system Murine hepatitis virus. The series is described as follows: Antiviral activity against murine hepatitis virus-A59 infected in BALB/c mouse assessed as reduction in CXCL10 production in lungs at 200 mg/kg, po administered once daily one hour post infection and measured after 3 days by ELISA analysis. It counts as functional, organism-based. To be noted: time 3.0 day. In short, it runs like this:
(§5)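 MHV-A59 was inoculated intranasally into male BALB/c mice (30 μL, TCID50 = 10−7.125/100 μL), with oral dosing once daily from 1 hpi for four days. At 3 dpi, 0.1 g lung or liver from 4 mice per group was homogenized in 0.9 mL water at 4 °C and centrifuged. Supernatant IFN-β was read by ELISA; TNF-α, IFN-γ, IL-1β, IL-6 and CXCL10 by multi-analyte kit, with OD 450 nm against standards.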
A general note: An ELISA detects its analyte on a solid surface through an enzyme-linked reagent.

Series [9] deals with Murine hepatitis virus. Put plainly: Antiviral activity against murine hepatitis virus-A59 infected in BALB/c mouse assessed as inhibition of viral titer in liver at 10 to 200 mg/kg, po administered once daily one hour post infection and measured after 3 days by qRT-PCR analysis. It counts as functional, organism-based. Particulars: dose 10-200 mg/kg, time 3.0 day. In short, it runs like this:
as §4
In general terms: In qPCR the cycle at which signal appears reflects the starting amount.

A short description of series [10]: Drug distribution in BALB/c mouse kidney assessed as hydrolyzed GS-441524 metabolite at 200 mg/kg, po administered as single dose and measured after 1 hrs by LC-MS/MS analysis. It counts as ADME, organism-based. To be noted: in vivo.
Series [11] deals with Murine hepatitis virus. The series is described as follows: Antiviral activity against murine hepatitis virus-A59 infected in BALB/c mouse assessed as remission of hemorrhage in liver at 200 mg/kg, po administered once daily one hour post infection and measured after 3 days by H&E staining based analysis. It counts as functional, organism-based. Particulars: time 3.0 day. The essentials:
as §1

The test system of series [12] is Murine hepatitis virus. Put plainly: Antiviral activity against murine hepatitis virus-A59 infected in BALB/c mouse model of acute liver injury assessed as reduction in plasma AST level at 10 to 200 mg/kg, po administered once daily one hour post infection and measured after 3 days. It counts as functional, organism-based. To be noted: dose 10-200 mg/kg, time 3.0 day. In short, it runs like this: as §3

In series [13] the test system is Murine hepatitis virus. The series is described as follows: Antiviral activity against murine hepatitis virus-A59 infected in BALB/c mouse assessed as reduction in IFN-gamma production in liver at 10 to 100 mg/kg, po administered once daily one hour post infection and measured after 3 days by ELISA analysis. It counts as functional, organism-based. Particulars: dose 10-100 mg/kg, time 3.0 day. The essentials:
as §5

Series [14] relates to Murine hepatitis virus. Put plainly: Antiviral activity against murine hepatitis virus-A59 infected in BALB/c mouse assessed as reduction in TNF-alpha production in liver at 10 to 100 mg/kg, po administered once daily one hour post infection and measured after 3 days by ELISA analysis. It counts as functional, organism-based. Particulars: dose 10-100 mg/kg, time 3.0 day. In short, it runs like this:
as §5

Series [15] in a line: Solubility of the compound. It counts as physicochemical.
The nature of series [16]: Drug metabolism in Sprague-Dawley rat assessed as hydrolysis-mediated ibuprofen metabolite formation at 25 mg/kg, po administered as single dose and measured after 24 hrs by LC-MS/MS analysis. It counts as ADME, organism-based. To be noted: in vivo. In short, it runs like this:
as §2

Series [17] in a line: Drug metabolism in Sprague-Dawley rat assessed as hydrolysis-mediated ibuprofen metabolite formation at 5 mg/kg, iv administered as single dose and measured after 24 hrs by LC-MS/MS analysis. It counts as ADME, organism-based. To be noted: in vivo.
The nature of series [18]: Drug distribution in BALB/c mouse plasma assessed as hydrolyzed ibuprofen metabolite at 200 mg/kg, po administered as single dose and measured after 1 hrs by LC-MS/MS analysis. To be noted: in vivo. It counts as ADME, organism-based.
The subject of series [19] is Feline infectious peritonitis virus. The series is described as follows: Antiviral activity against Feline infectious peritonitis virus infected in CRFK cells assessed as reduction in viral copy pre-infected with cells for 1 hrs followed by compound addition and measured after 48 hrs by RT-qPCR analysis. It counts as functional, organism-based. To be noted: Alphacoronavirus 1, CRFK. The essentials:
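CRFK cells (CCoV, FIPV) or ST cells (TGEV) were grown in DMEM with 10% FBS at 37 °C, 5% CO2. At 80% confluence they were washed in serum-free medium and infected at MOI 0.01 for 1 h at 37 °C. Compounds were then added at 0.1–100 μmol/L, with DMSO as blank. After 48 h, cells and supernatants were analysed by qRT-PCR. Inhibition came from viral copy number, and EC50 from curve fitting.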

Series [20] in a line: Drug distribution in BALB/c mouse kidney assessed as hydrolyzed ibuprofen metabolite at 200 mg/kg, po administered as single dose and measured after 1 hrs by LC-MS/MS analysis. It counts as ADME, organism-based. Particulars: in vivo.

pEC50: −log10 of the molar value. ≈ marks a conversion by molar mass, not a printed value. Calls of active or inactive are those of the source. The rule behind the calls is not given here.

Experimental findings from ChEMBL document CHEMBL5346886 (Eur J Med Chem, 2023) are described below.

As to `CC(C)Cc1ccc(C(C)C(=O)OC[C@H]2O[C@@](C#N)(c3ccc4c(N)ncnn34)[C@H](O)[C@@H]2O)cc1` (stereo not given in full), the outcome with Murine hepatitis virus [1], in the series on Murine hepatitis virus [4], with Murine hepatitis virus [6], in the series on Murine hepatitis virus [7], in the series with Murine hepatitis virus [8] and with Murine hepatitis virus [9] was Active. Further, the result in the series on Murine hepatitis virus [11], with Murine hepatitis virus [12], in the series with Murine hepatitis virus [13] and with Murine hepatitis virus [14] was Active. The Activity entry is “Toxic” in series [2] and “Dose-Dependent Effect” with Murine hepatitis virus [5]. Moreover, the Drug metabolism entry in series [3], in [16] and in series [17] was “Metabolite_Detected” throughout. Besides, the Drug uptake entry in [10], in [18] and in [20] was “Active” each time. Further, the solubility (as a rule, how much of the substance goes into solution per volume) in series [15] was 49.9 µM (≈ 23.9 µg/mL). The pEC50 (usually the EC50 on a negative log10 scale, so that one unit is a factor of ten) in series [19] is 5.13.
